# From ChEMBL document CHEMBL4825662 (J Med Chem, 2021)
# Experiments:
# [1] = Cytotoxicity against human Hep2 cells; assay type: cell-based; settings: HEp-2 cells
# In short: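 Hep2 cells were cultured in parallel with the plaque assays at compound concentrations of 0.01 nM to 100 μM. Viability was read by MTT, CellTox green or CellTiter-Glo.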
# [2] = test system: Human orthopneumovirus; test: Antiviral activity against Respiratory syncytial virus A2 infected in human Hep2 cells by Plaque reduction assay; assay type: functional, organism-based; settings: A2, HEp-2
# In short: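 Hep2 cells were infected with RSV strain A2 in the presence of compound. Plaques were detected by immunostaining after 48 h. Values are the average of at least two testing occasions.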
# [3] = Half life in CD1 mouse at 10 mg/kg, po measured after 0.083 to 24 hrs by UHPLC-TOF method; assay type: ADME, organism-based; settings: in vivo, time 0.083-24 hrs
# [4] = Apparent permeability across basolateral side to apical side in MDCK-MDR1 cells at 10 uM measured at 60 mins by LC-MS/MS analysis; assay type: ADME, cell-based, Canis lupus familiaris; settings: dog
# [5] = Intrinsic clearance in human liver microsomes preincubated followed by NADPH addition and measured up to 45 mins by LC-MS/MS analysis; assay type: ADME, Microsome
# [6] = biological target: Fusion glycoprotein F0 (Human respiratory syncytial virus A (strain A2), UniProt P03420); test: Inhibition of Respiratory syncytial virus fusion protein
# Fusion glycoprotein F0, sequence (P03420 26-109 limits assumed): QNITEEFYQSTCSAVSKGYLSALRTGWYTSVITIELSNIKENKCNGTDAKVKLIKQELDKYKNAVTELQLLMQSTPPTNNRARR
# Fusion glycoprotein F0, sequence (P03420 137-574 limits assumed): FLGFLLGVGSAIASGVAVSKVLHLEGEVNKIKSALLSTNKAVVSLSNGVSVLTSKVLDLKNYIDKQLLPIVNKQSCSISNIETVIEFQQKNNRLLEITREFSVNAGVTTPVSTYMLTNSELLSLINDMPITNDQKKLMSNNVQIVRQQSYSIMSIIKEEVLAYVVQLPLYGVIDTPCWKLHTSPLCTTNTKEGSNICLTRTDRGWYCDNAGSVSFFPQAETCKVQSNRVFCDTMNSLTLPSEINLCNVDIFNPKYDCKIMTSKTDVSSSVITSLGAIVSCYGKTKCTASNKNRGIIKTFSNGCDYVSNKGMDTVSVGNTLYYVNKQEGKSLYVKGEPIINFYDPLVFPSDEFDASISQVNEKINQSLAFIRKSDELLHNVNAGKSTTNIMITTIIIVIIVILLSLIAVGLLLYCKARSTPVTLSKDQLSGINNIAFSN
# In short: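 293T cells cotransfected with codon-optimized RSV A2 F plasmid and a GAL4-responsive luciferase reporter, mixed after 24 h with a second 293T population expressing GAL4-NF-κB transactivator. Threefold serial compound dilutions present during mixing; F-mediated fusion read as luciferase after 24 h. IC₅₀ averaged over at least two testing occasions.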
# [7] = Volume of distribution at steady state in CD1 mouse at 1 mg/kg, iv measured after 0.083 to 24 hrs by UHPLC-TOF method; assay type: ADME, organism-based; settings: in vivo, time 0.083-24 hrs, read-out: Vdss
# In short: (§1)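 Male CD-1 mice, acclimatized and individually housed, dosed IV and PO as amorphous-solid suspension. Terminal cardiac-puncture blood into heparinized tubes on wet ice, centrifuged at 4 °C within 15 min; plasma snap-frozen at −20 °C. IV arm sampled 2 min–24 h, oral arm 5 min–24 h. Plasma analysed by UHPLC-quadrupole-TOF MS.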
# [8] = Intrinsic clearance in Beagle dog liver microsomes preincubated followed by NADPH addition and measured up to 45 mins by LC-MS/MS analysis; assay type: ADME, Canis lupus familiaris, Microsome
# [9] = Oral bioavailability in CD1 mouse at 10 mg/kg measured after 0.03 to 24 hrs by UHPLC-TOF method; assay type: ADME, organism-based; settings: in vivo, time 0.03-24 hrs; in short: as §1
# [10] = test system: Human orthopneumovirus; test: Antiviral activity against Respiratory syncytial virus A2 by Plaque reduction assay; assay type: functional, organism-based
# In short: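 Vero cells were infected with RSV A2 for 48 h with compound at 0.01 nM to 100 μM. Plaques were detected by immunostaining. Values are the average of at least two testing occasions.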
# [11] = Clearance in CD1 mouse at 1 mg/kg, iv measured after 0.083 to 24 hrs by UHPLC-TOF method; assay type: ADME, organism-based; settings: in vivo, time 0.083-24 hrs
# [12] = Tmax in CD1 mouse at 10 mg/kg, po measured after 0.083 to 24 hrs by UHPLC-TOF method; assay type: ADME, organism-based; settings: in vivo, time 0.083-24 hrs; in short: as §1
# [13] = Intrinsic clearance in Sprague-Dawley rat liver microsomes preincubated followed by NADPH addition and measured up to 45 mins by LC-MS/MS analysis; assay type: ADME, Microsome
# [14] = Cmax in CD1 mouse at 10 mg/kg, po measured after 0.083 to 24 hrs by UHPLC-TOF method; assay type: ADME, organism-based; parameters: route oral, time 0.083-24 hrs, dose 10 mg/kg; settings: in vivo
# [15] = test system: Human orthopneumovirus; test: Antiviral activity against Respiratory syncytial virus A2 infected in African green monkey Vero cells by Plaque reduction assay; assay type: functional, organism-based
# [16] = Cytotoxicity against human HepG2 cells by MTT assay; assay type: cell-based
# In short: (§2)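 Viability was assessed by MTT after culture with compound at 0.01 nM to 100 μM, run in parallel with plaque reduction assays. Values are the average of at least two testing occasions.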
# [17] = test system: Human orthopneumovirus; test: Antiviral activity against Respiratory syncytial virus A2 infected in human Huh7 cells by Plaque reduction assay; assay type: functional, organism-based; settings: A2, Huh-7
# In short: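 Huh-7 cells were infected with RSV strain A2 in the presence of compound. Values are the average of at least two testing occasions.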
# [18] = Thermodynamic solubility in PBS at 1 to 100 uM at pH 7.4 by HPLC-UV method; assay type: physicochemical; settings: dose 1-100 µM, read-out: Therm_solubility
# [19] = Efflux ratio of apparent permeability in MDCK-MDR1 cells at 10 uM measured at 60 mins by LC-MS/MS analysis; assay type: ADME, cell-based, Canis lupus familiaris; settings: dog, MDCK-MDR1
# [20] = Apparent permeability across apical to basolateral side in MDCK-MDR1 cells at 10 uM measured at 60 mins by LC-MS/MS analysis; assay type: ADME, cell-based, Canis lupus familiaris; settings: dog, MDCK-MDR1
# [21] = Half life in Beagle dog liver microsomes preincubated followed by NADPH addition and measured up to 45 mins by LC-MS/MS analysis
# [22] = Half life in Sprague-Dawley rat liver microsomes preincubated followed by NADPH addition and measured up to 45 mins by LC-MS/MS analysis; assay type: ADME, Microsome
# [23] = Half life in human liver microsomes preincubated followed by NADPH addition and measured up to 45 mins by LC-MS/MS analysis; assay type: ADME, Microsome
# [24] = Protein binding in human plasma assessed as unbound fraction at 5 uM by LC-MS/MS analysis based equilibrium dialysis method; assay type: ADME, cell-free
# [25] = Apparent permeability of compound in wild type MDCK at 10 uM incubated for 1 hr by LC-MS/MS assay; assay type: ADME, Canis lupus familiaris; settings: dog
# [26] = Cytotoxicity against African green monkey Vero cells by MTT assay; assay type: cell-based; settings: chlorocebus sabaeus; in short: as §2
# [27] = Protein binding in rat plasma assessed as unbound fraction at 5 uM by LC-MS/MS analysis based equilibrium dialysis method; assay type: ADME, cell-free
# [28] = Protein binding in dog plasma assessed as unbound fraction at 5 uM by LC-MS/MS analysis based equilibrium dialysis method; assay type: ADME, cell-free, Canis lupus familiaris
smiles,measurement,setting,value
N=C(N)NCc1ccc2c(c1)nc(CN1C(=O)C3(CC3)c3ccc(F)cc31)n2CCCC(F)(F)F,CC50,[1],> 20 µM
same,EC50,[2],21.1 nM
CC(C)CCn1c(CN2C(=O)C3(CC3)c3cccnc32)nc2cc(CN)ccc21,half-life,[3],60 min
same,"Papp B→A at 1 h, 10 µM",[4],0.1 ×10⁻⁶ cm/s
same,intrinsic clearance (CLint),[5],177 µL/min
same,IC50,[6],0.9 nM
same,Vd,[7],4.5 L/kg
same,intrinsic clearance,[8],71.3 µL/min
same,bioavailability,[9],18.1%
same,EC50,[10],4.1 nM
same,clearance,[11],81.1 mL/min/kg
same,Tmax,[12],2 h
same,Microsomal intrinsic clearance,[13],328 µL/min
same,Cmax,[14],200 ng/mL
CS(=O)(=O)c1ccc2c(c1)nc(CN1C(=O)C3(CC3)c3ccc(F)cc31)n2CCCC(F)(F)F,EC50,[15],3640 nM
same,CC50,[16],> 25 µM
NCc1ccc2c(c1)nc(CN1C(=O)C3(CC3)c3ccc(F)cc31)n2C1CCC(O)CC1 (stereo not drawn),half-life,[3],54 min
same,EC50,[17],1.6 nM
same,"Papp B→A at 1 h, 10 µM",[4],2.8 ×10⁻⁶ cm/s
same,intrinsic clearance (CLint),[5],4.6 µL/min
same,solubility thermodynamic,[18],313 µM
same,"efflux ratio at 1 h, 10 µM",[19],21
same,Vd,[7],3.8 L/kg
same,intrinsic clearance,[8],5.02 µL/min
same,"Papp A→B at 1 h, 10 µM",[20],0.1 ×10⁻⁶ cm/s
same,bioavailability,[9],4.4%
same,clearance,[11],82.7 mL/min/kg
same,half-life,[21],276 min
same,Tmax,[12],0.1 h
same,Microsomal intrinsic clearance,[13],9.4 µL/min
same,half-life,[22],147 min
same,CC50,[16],> 25 µM
same,half-life,[23],300 min
same,Cmax,[14],47.8 ng/mL
CC(C)CCn1c(CN2C(=O)C3(CC3)c3cc(F)ccc32)nc2cc(CN)ccc21,fraction unbound at 5 µM,[24],0.11
same,intrinsic clearance (CLint),[5],344 µL/min
same,"Papp at 1 h, 10 µM",[25],7.3 ×10⁻⁶ cm/s
same,CC50,[26],7.6 µM
same,intrinsic clearance,[8],< 29 µL/min
same,EC50,[15],4.2 nM
same,fraction unbound at 5 µM,[27],0.19
same,Microsomal intrinsic clearance,[13],< 29 µL/min
same,fraction unbound at 5 µM,[28],0.15
CC(C)CCn1c(CN2C(=O)C3(CCOCC3)c3ccccc32)nc2cc(CN)ccc21,IC50,[6],0.69 nM
same,EC50,[10],3.4 nM
CC(C)CCn1c(CN2C(=O)C3(CC3)Oc3ccccc32)nc2cc(CN)ccc21,CC50,[26],22.7 µM
same,EC50,[15],1700 nM
CC(=O)NCc1ccc2c(c1)nc(CN1C(=O)C3(CC3)c3ccc(F)cc31)n2CCCC(F)(F)F,CC50,[1],> 20 µM
same,EC50,[2],107 nM
CS(=O)(=O)CCCn1c(CN2C(=O)C3(CC3)c3ccc(F)cc32)nc2cc(CN)ccc21,EC50,[17],5.7 nM
same,"Papp B→A at 1 h, 10 µM",[4],0.79 ×10⁻⁶ cm/s
same,intrinsic clearance (CLint),[5],3.78 µL/min
same,solubility thermodynamic,[18],2600 µM
same,"efflux ratio at 1 h, 10 µM",[19],3.26
same,intrinsic clearance,[8],5.34 µL/min
same,"Papp A→B at 1 h, 10 µM",[20],0.24 ×10⁻⁶ cm/s
same,Microsomal intrinsic clearance,[13],3.63 µL/min
same,CC50,[16],> 25 µM
CC(C)CCn1c(CN2C(=O)C3(CCC3)c3ccccc32)nc2cc(CN)ccc21,CC50,[26],13.8 µM
same,EC50,[15],240 nM
O=C1N(Cc2nc3ccccc3n2CCCC(F)(F)F)c2cc(F)ccc2C12CC2,CC50,[26],> 25 µM
same,EC50,[15],17.9 nM
CC(C)CCn1c(CN2C(=O)C3(CC3)c3ccncc32)nc2cc(CN)ccc21,IC50,[6],0.9 nM
same,EC50,[10],2.1 nM
NCc1ccc2c(c1)nc(CN1C(=O)C3(CC3)c3ccc(F)cc31)n2CCCCO,EC50,[17],3.6 nM
same,CC50,[16],> 25 µM
N=C(N)c1ccc2c(c1)nc(CN1C(=O)C3(CC3)c3ccc(F)cc31)n2CCCC(F)(F)F,CC50,[1],> 20 µM
same,EC50,[2],0.5 nM
